Measured values published in paper PMC4216208 (Journal of Medicinal Chemistry, 2014).

Columns and labels:
HEK 293T/17 cells [1] = test: Mitochondrial-uncoupling assay; assay type: cell-based, human; conditions: 50 μM compound, TMRE staining
How it was run: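 HEK 293T/17 cells were trypsinised and suspended at 1−2 × 10^6 cells/mL in DMEM with 10% FBS, then given test compound (50 μM) or DMSO for 30 min at 37 °C. TMRE (~450 nM final) was added for 30 min in the dark at 37 °C. Cells were washed twice in 0.2% BSA/PBS, resuspended, and read by plate fluorescence (em 575 nm). Unstained and DMSO controls were included; mean ± sd, n = 3.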

C. elegans [2] = test: Metabolism of closantel in C. elegans; assay type: in vitro ADME, Caenorhabditis elegans
C. elegans [3] = test: Bioaccumulation in C. elegans; assay type: in vitro ADME, Caenorhabditis elegans; conditions: for accumulation in C. elegans (in words): late-stage L4 worms, 10 μM (2 nmol/mg worm), 6 h, LC-MS of homogenates
How it was run: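 Synchronised C. elegans grown to late L4 on E. coli OP50 at 25 °C for 40 h, water-washed, and suspended in M9 at ~5−10 worms/μL. Dosed at 10 μM final (~2 nmol/mg worm) from DMSO stock, 6 or 12 h at rt. Washed in 0.1% SDS then water, frozen, lyophilised, weighed, extracted into cold MeOH/MeCN with internal standard. Quantified by LC-ESI-MS against blank-worm calibration; mean ± sd, n = 3.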

O. volvulus L3 larvae [4] = conditions: 100 μM; cited from earlier work
O. volvulus L3 larvae [5] = test: O. volvulus L3 molting inhibition; assay type: cell-based, Onchocerca volvulus; conditions: 24 h preincubation, molting assessed day 6
PfCHT1 = target: T1, PfCHT1 (Plasmodium falciparum, UniProt Q8I4R4); test: Chitinase activity assay, Plasmodium falciparum chitinase; assay type: biochemical; conditions: 10 μM final concentration
T1 sequence (Q8I4R4 29-378): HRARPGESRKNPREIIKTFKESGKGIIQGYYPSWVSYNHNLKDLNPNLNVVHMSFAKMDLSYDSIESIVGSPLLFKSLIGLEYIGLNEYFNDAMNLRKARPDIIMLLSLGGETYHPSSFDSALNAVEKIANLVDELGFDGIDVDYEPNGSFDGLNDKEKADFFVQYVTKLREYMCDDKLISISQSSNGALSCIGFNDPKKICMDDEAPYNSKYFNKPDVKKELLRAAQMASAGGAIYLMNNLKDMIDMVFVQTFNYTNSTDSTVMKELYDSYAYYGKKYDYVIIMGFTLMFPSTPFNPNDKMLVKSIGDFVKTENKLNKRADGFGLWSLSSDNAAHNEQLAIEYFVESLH

EhCHT1 = test: Chitinase activity assay, Entamoeba histolytica chitinase; assay type: biochemical; conditions: 10 μM final concentration
BmCHT1 = target: T2, BmCHT1 (Brugia malayi, UniProt P29030); test: Chitinase activity assay, Brugia malayi chitinase; assay type: biochemical; conditions: 10 μM final concentration
T2 sequence (P29030 23-504): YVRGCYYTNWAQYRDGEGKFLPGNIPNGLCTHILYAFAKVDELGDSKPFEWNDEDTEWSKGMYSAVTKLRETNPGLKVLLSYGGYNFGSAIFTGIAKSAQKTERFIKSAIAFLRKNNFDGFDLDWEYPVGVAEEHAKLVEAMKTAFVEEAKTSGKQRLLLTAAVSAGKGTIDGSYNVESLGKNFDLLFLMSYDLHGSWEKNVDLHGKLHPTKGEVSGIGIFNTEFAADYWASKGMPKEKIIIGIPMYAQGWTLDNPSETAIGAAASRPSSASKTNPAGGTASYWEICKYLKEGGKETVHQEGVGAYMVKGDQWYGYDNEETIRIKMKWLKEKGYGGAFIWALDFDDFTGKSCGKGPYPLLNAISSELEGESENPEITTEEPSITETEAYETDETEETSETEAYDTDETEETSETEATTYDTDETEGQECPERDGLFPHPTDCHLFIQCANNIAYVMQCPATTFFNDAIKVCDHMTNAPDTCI

OvCHT1 = target: T3, OvCHT1 (Onchocerca volvulus, UniProt Q25615); test: O. volvulus chitinase; assay type: biochemical; conditions: 10 μM final concentration, relative to control (0.5% DMSO in water)
T3 sequence (Q25615 22-497): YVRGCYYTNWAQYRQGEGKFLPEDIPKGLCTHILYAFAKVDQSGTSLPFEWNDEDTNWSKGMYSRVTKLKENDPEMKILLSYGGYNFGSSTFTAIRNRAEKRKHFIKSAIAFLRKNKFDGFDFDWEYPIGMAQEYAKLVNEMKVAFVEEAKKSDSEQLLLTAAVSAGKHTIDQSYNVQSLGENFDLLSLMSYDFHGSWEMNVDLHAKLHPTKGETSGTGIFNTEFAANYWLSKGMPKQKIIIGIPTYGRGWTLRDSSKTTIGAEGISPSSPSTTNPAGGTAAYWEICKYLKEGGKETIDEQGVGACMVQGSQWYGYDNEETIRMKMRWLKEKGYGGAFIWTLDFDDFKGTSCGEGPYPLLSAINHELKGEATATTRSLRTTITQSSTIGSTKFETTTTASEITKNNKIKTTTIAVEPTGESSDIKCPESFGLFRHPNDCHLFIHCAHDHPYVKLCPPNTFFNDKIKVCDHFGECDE

HEK 293T/17 cells [6] = test: Cell viability assay; assay type: cell-based, human; conditions: 1 and 10 μM, 24 h, MTS assay
How it was run: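 HEK 293T/17 cells (2 × 10^4) plated and held 24 h at 37 °C, then exposed to test compound at 1 and 10 μM final. Viability was read by MTS at 0.5 and 24 h after treatment.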

SMILES | mitochondrial-uncoupling (protonophoric) activity (HEK 293T/17 cells [1]) | sulfation, glycosylation and glucuronidation of the salicylate moiety in C. elegans homogenates (C. elegans [2]) | primary metabolic pathway in C. elegans (C. elegans [2]; minor pathway, forms two monoiodoclosantel isomers) | accumulation in C. elegans (in words) (C. elegans [3]) | effect on molting of O. volvulus L3 to L4 larvae (O. volvulus L3 larvae [4]) | inhibition of O. volvulus L3 molting (O. volvulus L3 larvae [5]; 1 μM) | effect on O. volvulus L3 molting (O. volvulus L3 larvae [5]; 10 μM) | inhibition of PfCHT1 at single concentration (PfCHT1) | inhibition of EhCHT1 at single concentration (EhCHT1) | inhibition of BmCHT1 at single concentration (BmCHT1) | inhibition of OvCHT1 at single concentration (OvCHT1) | effect on cell viability of HEK 293T/17 cells (HEK 293T/17 cells [6]) | worm level as share of the initial dose (C. elegans [3]; at 6 and 12 h, initial dose 2 nmol/mg worm)
Cc1cc(C(C#N)c2ccc(Cl)cc2)c(Cl)cc1NC(=O)c1cc(I)cc(I)c1O (stereo not drawn) [Compound 1, closantel] | mitochondrial-uncoupling activity | not observed | reductive deiodination | accumulated in C. elegans | inhibit the molting | – | – | – | – | – | – | – | –
O=C(Nc1ccc(Oc2ccc(Cl)cc2)c(Cl)c1)c1cc(I)cc(I)c1O [Compound 3m, rafoxanide, reference compound] | good mitochondrial-uncoupling activity | – | – | accumulated in C. elegans | – | up to 84% | completely abolished molting | sparing | sparing | sparing | complete inhibition | no considerable effect on cell viability | > 75%
